# Results: ChEMBL document CHEMBL1142114, “Kaurane diterpenoids from Isodon excisus inhibit LPS-induced NF-kappaB activation and NO production in macrophage RAW264.7 cells” (J Nat Prod, 2007)
# Calls of active or inactive are those of the source. The rule behind the calls is not given here.
# Key:
# Assay type in all cases: functional, cell-based
# RAW264.7 [1] = test: Inhibition of NF-kappaB activation in LPS-stimulated RAW264.7 cells after 24 hrs; details: Mus musculus, RAW264.7, 24 h
# Procedure, shortened: (§1)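 RAW264.7 cells transfected with a reporter plasmid carrying eight kappaB elements driving secreted alkaline phosphatase, seeded 5 × 10^4 cells/well. After 3 h at 37 °C, cells were given compound (0.1–10 µM) plus LPS 1 µg/mL for 24 h. SEAP activity was read at 405 nm with p-nitrophenyl phosphate substrate in diethanolamine/MgCl2/L-homoarginine buffer. IC50 is relative to vehicle control, mean ± SD of three experiments.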
# RAW264.7 [2] = test: Inhibition of NO production in LPS-stimulated RAW264.7 cells after 24 hrs; details: Mus musculus, RAW264.7, 24 h
# Procedure, shortened: (§2)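 RAW264.7 cells (1 × 10^5/well) were stimulated with LPS 1 µg/mL for 24 h with or without compound (0.1, 0.3, 1, 3, 10 µM). Nitrite in the culture supernatant was measured with Griess reagent. The remaining cells were checked for viability by MTT. IC50 is relative to vehicle control, mean ± SD of three separate experiments.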
# RAW264.7 [3] = test: Inhibition of NO production in LPS-stimulated RAW264.7 cells at 10 uM after 24 hrs; details: Mus musculus; procedure, shortened: as §2
# RAW264.7 [4] = test: Inhibition of NF-kappaB activation in LPS-stimulated RAW264.7 cells at 10 uM after 24 hrs; details: Mus musculus; procedure, shortened: as §1
SMILES,IC50 (RAW264.7 [1]),IC50 (RAW264.7 [2]),Activity (RAW264.7 [3]),Activity (RAW264.7 [4])
C=C1C(=O)[C@@]23CC[C@@H]4[C@](C)(CO)[C@@H](OC(C)=O)CC[C@@]4(C)[C@@H]2[C@@H](O)C[C@@H]1C3 [EXCISUSIN A],900 nM,670 nM,–,–
C=C1C(=O)[C@@]23CC[C@@H]4C(C)(C)[C@@H](OC(C)=O)C[C@H](O)[C@@]4(C)[C@@H]2[C@@H](O)C[C@@H]1C3 [EXCISUSIN B],260 nM,560 nM,–,–
C=C1C(=O)[C@]23C[C@H]1C[C@H](O)[C@H]2[C@]1(C)CC[C@H](OC(C)=O)C(C)(C)[C@H]1[C@@H](O)C3 [INFLEXANIN A],400 nM,630 nM,–,–
C=C1C(=O)[C@]23C[C@H]1C[C@H](O)[C@H]2[C@@]1(C)[C@H]([C@@H](O)C3)C(C)(C)[C@@H](OC(C)=O)C[C@@H]1O [INFLEXANIN B],1820 nM,2520 nM,–,–
C=C1[C@@H]2C[C@H](OC(C)=O)[C@@H]3[C@](C2)(C[C@H](O)[C@@H]2C(C)(C)[C@@H](OC(C)=O)C[C@H](O)[C@]23C)[C@@H]1O [INFLEXARABDONIN A],> 10000 nM,> 10000 nM,inactive,inactive
C=C1C(=O)[C@]23C[C@H]1C[C@H](O)[C@H]2[C@]1(C)CCC(=O)C(C)(C)[C@H]1[C@@H](O)C3 [INFLEXARABDONIN I],1150 nM,1240 nM,–,–
C=C1C(=O)[C@@]23CC(=O)[C@@H]4C(C)(C)[C@@H](OC(C)=O)C[C@H](O)[C@@]4(C)[C@@H]2[C@@H](OC(C)=O)C[C@@H]1C3 [INFLEXIN],230 nM,690 nM,–,–
N=C(N)NN [PIMAGEDINE],–,32200 nM,–,–

# More lines, main results first:
IC50 (RAW264.7 [1]),IC50 (RAW264.7 [2]),SMILES,Activity (RAW264.7 [3]),Activity (RAW264.7 [4])
1150 nM,–,C=C1C(=O)O[C@@H]2C3O[C@]3(C)CC/C=C(\C)CC[C@@H]12 (stereo not given in full),–,–
> 10000 nM,> 10000 nM,C=C1[C@@H]2C[C@H](O)[C@H]3[C@]4(C)CC[C@@H](O)[C@@](C)(COC(C)=O)[C@H]4CC[C@]3(C2)[C@@H]1O [EXCISUSIN C],inactive,inactive
3210 nM,2890 nM,C=C1C(=O)[C@]23C[C@H]1C[C@H](OC(C)=O)[C@H]2[C@@]1(C)[C@H]([C@@H](O)C3)C(C)(C)[C@@H](O)C[C@@H]1O [EXCISUSIN D],–,–
1020 nM,1360 nM,C=C1C(=O)[C@@]23CC[C@H]4[C@@](C)(CCC(=O)[C@@]4(C)COC(C)=O)[C@@H]2[C@@H](O)C[C@@H]1C3 [EXCISUSIN E],–,–
240 nM,480 nM,C=C1C(=O)[C@@]23CC[C@@H]4C(C)(C)[C@@H](OC(C)=O)C[C@H](O)[C@@]4(C)[C@@H]2[C@@H](OC(C)=O)C[C@@H]1C3 [INFLEXARABDONIN G],–,–
440 nM,940 nM,C=C1C(=O)[C@]23C[C@H]1C[C@H](OC(C)=O)[C@H]2[C@@]1(C)[C@H]([C@@H](O)C3)C(C)(C)[C@@H](OC(C)=O)C[C@@H]1O [INFLEXINOL],–,–
